Source: ChEMBL document CHEMBL1255494, “In vivo comparison of the pharmacodynamic targets for echinocandin drugs against Candida species” (Antimicrob Agents Chemother, 2010)
Values after ≈ are worked out from the molar mass of the structure shown. *1 amine or outer side, *2 acyl side, *3 side chain or, on linkers, in order; H or OH if unused. Where a SMILES comes first, the peptide text is derived from it. Bridges are numbered along the chain shown (N, C = ends). [ ]: non-standard residue; d: D form. The star is where a group is joined. pTerphenylCO(4''-OnC5H11) = CCCCCOc1ccc(-c2ccc(-c3ccc(C(=O)*)cc3)cc2)cc1; Orn(4R-OH,5R-OH) = O=C([C@H](C[C@@H](O)[C@@H](O)N[*:3])N[*:1])[*:2]; hTyr(3S-OH,4S-OH) = N[C@H](C(=O)O)[C@H](O)[C@@H](O)c1ccc(O)cc1; Pro(3S-OH,4S-Me) = C[C@H]1CN[C@H](C(=O)O)[C@H]1O; Hyp = O=C(O)[C@@H]1C[C@@H](O)CN1

What was measured:
[1] = Ratio of fAUC (0 to 24 hrs) in Candida albicans infected neutropenic ICR Swiss mouse to MIC for Candida albicans at 1 log kill dose after 24 hrs; type: functional
[2] = test system: Nakaseomyces glabratus; test: Antifungal activity against Candida glabrata 32930 after 24 hrs; type: functional; conditions: Nakaseomyces glabratus, 32930, 24 h
How it was run: (§1)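 Broth microdilution per CLSI M27-A3 in RPMI 1640; inoculum 0.5 × 10³ to 2.5 × 10³ cells/ml, 35°C. […] Three separate occasions in duplicate, mean reported; C. krusei ATCC 6258 and C. parapsilosis ATCC 22019 as daily QC.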

[3] = test system: Nakaseomyces glabratus; test: Antifungal activity against Candida glabrata 34341 after 24 hrs; type: functional; conditions: Nakaseomyces glabratus, 34341, 24 h
How it was run: (§2)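 MICs by CLSI M27-A3 broth dilution in RPMI 1640, inoculum 0.5 × 10³ to 2.5 × 10³ cells/ml, 35°C. Read visually at 24 h as the lowest concentration giving ≥50% growth reduction versus control. Run on three occasions in duplicate and reported as the mean. C. krusei ATCC 6258 and C. parapsilosis ATCC 22019 served as QC strains.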

[4] = Ratio of fAUC (0 to 24 hrs) in Candida parapsilosis infected neutropenic ICR Swiss mouse to MIC for Candida parapsilosis at static dose after 24 hrs; type: functional
[5] = test system: Candida parapsilosis; test: Antifungal activity against Candida parapsilosis 20423.078 after 24 hrs; type: functional; conditions: Lodderomyces parapsilosis, 20423.078, 24 h; how it was run: as §2
[6] = test system: Candida albicans; test: Antifungal activity against Candida albicans K1 after 24 hrs; type: functional; conditions: K1, 24 h; how it was run: as §1
[7] = test system: Candida albicans; test: Antifungal activity against Candida albicans 580 after 24 hrs; type: functional; conditions: Candida albicans, 580, 24 h; how it was run: as §1
[8] = Ratio of AUC (0 to 24 hrs) in Candida glabrata infected neutropenic ICR Swiss mouse to MIC for Candida glabrata at 1 log kill dose after 24 hrs; type: functional
How it was run: (§3)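 Neutropenic mice were infected iv and treated 2 h later. Four to six ip dose levels (0.078–160 mg/kg) were given every 24 h for 4 days, 3 mice per regimen. Kidney CFU were counted at 96 h. A sigmoid dose-effect model gave the static and 1-log-kill doses relative to burden at therapy start.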

[9] = test system: Candida albicans; test: Antifungal activity against Candida albicans 570 after 24 hrs; type: functional; conditions: Candida albicans, 570, 24 h; how it was run: as §2
[10] = test system: Candida parapsilosis; test: Antifungal activity against Candida parapsilosis 20489.085 after 24 hrs; type: functional; conditions: Lodderomyces parapsilosis, 20489.085, 24 h; how it was run: as §1
[11] = test system: Nakaseomyces glabratus; test: Antifungal activity against Candida glabrata 5376 after 24 hrs; type: functional; conditions: Nakaseomyces glabratus, 5376, 24 h; how it was run: as §1
[12] = test system: Nakaseomyces glabratus; test: Fungistatic activity against Candida glabrata infected in neutropenic ICR Swiss mouse after 24 hrs; type: functional
How it was run: (§4)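 Female ICR Swiss mice, neutropenic via cyclophosphamide s.c. (150 mg/kg day −4, 100 mg/kg day −1 and day +2), infected by tail-vein injection of clinical isolates 2 h before therapy. Intraperitoneal dosing every 24 h for 4 days, 4–6 dose levels from 0.078 to 160 mg/kg, 3 mice per regimen. Kidney CFU counted at 96 h. Sigmoid dose-effect fit gives static dose and 1 log kill dose relative to burden at start of therapy.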

[13] = test system: Candida parapsilosis; test: Antifungal activity against Candida parapsilosis 20511.092 after 24 hrs; type: functional; conditions: Lodderomyces parapsilosis, 20511.092, 24 h; how it was run: as §2
[14] = AUC (0 to 24 hrs) in Candida albicans infected neutropenic ICR Swiss mouse at 5 mg/kg, ip; type: ADME, organism-based; design: time < 24 hr, dose 5 mg/kg, route intraperitoneal; conditions: plasma
How it was run: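 Neutropenic female ICR Swiss mice (cyclophosphamide sc at 150 mg/kg on day −4, 100 mg/kg on day −1 and day +2) infected iv via tail vein with Candida; single ip doses of 5, 20 or 80 mg/kg. Serum drawn from 3 mice per time point at eight time points and assayed by microbiologic assay (C. albicans K1) or […]. Noncompartmental analysis; AUC by trapezoidal rule.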

[15] = Ratio of fAUC (0 to 24 hrs) in Candida glabrata infected neutropenic ICR Swiss mouse to MIC for Candida glabrata at 1 log kill dose after 24 hrs; type: functional
[16] = Ratio of fAUC (0 to 24 hrs) in Candida parapsilosis infected neutropenic ICR Swiss mouse to MIC for Candida parapsilosis at 1 log kill dose after 24 hrs; type: functional
[17] = test system: Nakaseomyces glabratus; test: Antifungal activity against Candida glabrata 5592 after 24 hrs; type: functional; conditions: Nakaseomyces glabratus, 5592, 24 h; how it was run: as §1
[18] = Ratio of AUC (0 to 24 hrs) in Candida parapsilosis infected neutropenic ICR Swiss mouse to MIC for Candida parapsilosis at static dose after 24 hrs; type: functional; how it was run: as §3
[19] = test system: Candida parapsilosis; test: Antifungal activity against Candida parapsilosis 20562.03 after 24 hrs; type: functional; conditions: Lodderomyces parapsilosis, 20562.03, 24 h; how it was run: as §2
[20] = test system: Candida parapsilosis; test: Antifungal activity against Candida parapsilosis infected in ICR Swiss mouse; type: functional; how it was run: as §4
[21] = test system: Candida metapsilosis; test: Antifungal activity against Candida metapsilosis 20463.02 after 24 hrs; type: functional; conditions: Lodderomyces metapsilosis, 20463.02, 24 h; how it was run: as §2
[22] = test system: Candida albicans; test: Fungistatic activity against Candida albicans infected in neutropenic ICR Swiss mouse after 24 hrs; type: functional; how it was run: as §4
[23] = Ratio of fAUC (0 to 24 hrs) in Candida glabrata infected neutropenic ICR Swiss mouse to MIC for Candida glabrata at static dose after 24 hrs; type: functional
[24] = test system: Candida parapsilosis; test: Antifungal activity against Candida parapsilosis 20450.096 after 24 hrs; type: functional; conditions: Lodderomyces parapsilosis, 20450.096, 24 h; how it was run: as §2
[25] = test system: Candida parapsilosis; test: Antifungal activity against Candida parapsilosis 20477.048 after 24 hrs; type: functional; conditions: Lodderomyces parapsilosis, 20477.048, 24 h; how it was run: as §2
[26] = Ratio of AUC (0 to 24 hrs) in Candida albicans infected neutropenic ICR Swiss mouse to MIC for Candida albicans at static dose after 24 hrs; type: functional; how it was run: as §3
[27] = test system: Nakaseomyces glabratus; test: Antifungal activity against Candida glabrata 33616 after 24 hrs; type: functional; conditions: Nakaseomyces glabratus, 33616, 24 h; how it was run: as §2
[28] = test system: Nakaseomyces glabratus; test: Antifungal activity against Candida glabrata infected in neutropenic ICR Swiss mouse assessed log reduction in bacterial count […]; type: functional; how it was run: as §4
[29] = test system: Candida orthopsilosis; test: Antifungal activity against Candida orthopsilosis 20577.055 after 24 hrs; type: functional; conditions: Lodderomyces orthopsilosis, 20577.055, 24 h; how it was run: as §2
[30] = test system: Nakaseomyces glabratus; test: Antifungal activity against Candida glabrata 37661 after 24 hrs; type: functional; conditions: Nakaseomyces glabratus, 37661, 24 h; how it was run: as §2
[31] = test system: Nakaseomyces glabratus; test: Antifungal activity against Candida glabrata 513 after 24 hrs; type: functional; conditions: Nakaseomyces glabratus, 513, 24 h; how it was run: as §1
[32] = test system: Candida albicans; test: Antifungal activity against Candida albicans infected in ICR Swiss mouse assessed as log reduction in bacterial count […]; type: functional; how it was run: as §4
[33] = Ratio of AUC (0 to 24 hrs) in Candida glabrata infected neutropenic ICR Swiss mouse to MIC for Candida glabrata at static dose after 24 hrs; type: functional; how it was run: as §3
[34] = test system: Mus musculus; test: Protein binding in Candida albicans infected neutropenic ICR Swiss mouse at 80 mg/kg, ip; type: ADME, organism-based; design: dose 80 mg/kg, route intraperitoneal; conditions: in vivo
[35] = test system: Nakaseomyces glabratus; test: Antifungal activity against Candida glabrata infected in ICR Swiss mouse; type: functional; how it was run: as §4
[36] = test system: Candida parapsilosis; test: Antifungal activity against Candida parapsilosis 20423.072 after 24 hrs; type: functional; conditions: Lodderomyces parapsilosis, 20423.072, 24 h; how it was run: as §2
[37] = test system: Candida parapsilosis; test: Antifungal activity against Candida parapsilosis 20385.079 after 24 hrs; type: functional; conditions: Lodderomyces parapsilosis, 20385.079, 24 h; how it was run: as §2

## CCCCCOc1ccc(-c2ccc(-c3ccc(C(=O)N[C@H]4C[C@@H](O)[C@@H](O)NC(=O)[C@@H]5[C@@H](O)[C@@H](C)CN5C(=O)[C@H]([C@@H](C)O)NC(=O)[C@H]([C@H](O)[C@@H](O)c5ccc(O)cc5)NC(=O)[C@@H]5C[C@@H](O)CN5C(=O)[C@H]([C@@H](C)O)NC4=O)cc3)cc2)cc1 [ANIDULAFUNGIN] ({pTerphenylCO(4''-OnC5H11)}-[Orn(4R-OH,5R-OH)]T[Hyp][hTyr(3S-OH,4S-OH)]T[Pro(3S-OH,4S-Me)]; lactam 1-C)
[1]
  Ratio: 91
[2]
  MIC: 0.06 µg/mL (≈ 0.0526 µM)
[3]
  MIC: 0.12 µg/mL (≈ 0.105 µM)
[4]
  Ratio: 11.5
[5]
  MIC: 1 µg/mL (≈ 0.877 µM)
[6]
  MIC: 0.015 µg/mL (≈ 0.0132 µM)
[7]
  MIC: 0.015 µg/mL (≈ 0.0132 µM)
[8]
  Ratio: 3188
[9]
  MIC: 0.03 µg/mL (≈ 0.0263 µM)
[10]
  MIC: 1 µg/mL (≈ 0.877 µM)
[11]
  MIC: 0.03 µg/mL (≈ 0.0263 µM)
[12]
  Activity: 21.1 mg/kg
[13]
  MIC: 1 µg/mL (≈ 0.877 µM)
[14]
  AUC(0-t) at 24 h: 96000 ng·h/mL
[15]
  Ratio: 32
[16]
  Ratio: 22
[17]
  MIC: 0.06 µg/mL (≈ 0.0526 µM)
[18]
  Ratio: 1154
[19]
  MIC: 1 µg/mL (≈ 0.877 µM)
[20]
  Emax: 5.8 log10 CFU/kidneys
[20]; Lodderomyces parapsilosis
  ED50: 7.2 mg/kg
[21]
  MIC: 0.25 µg/mL (≈ 0.219 µM)
[22]
  Activity: 2.32 mg/kg
[23]
  Ratio: 13.7
[24]
  MIC: 1 µg/mL (≈ 0.877 µM)
[25]
  MIC: 2 µg/mL (≈ 1.75 µM)
[26]
  Ratio: 2782
[27]
  MIC: 1 µg/mL (≈ 0.877 µM)
[28]
  Activity: 39 mg/kg
[29]
  MIC: 0.5 µg/mL (≈ 0.438 µM)
[30]
  MIC: 2 µg/mL (≈ 1.75 µM)
[31]
  MIC: 0.06 µg/mL (≈ 0.0526 µM)
[32]
  Activity: 4.25 mg/kg
[33]
  Ratio: 1366
[34]
  Activity: 99%
[35]
  Emax: 6 log10 CFU/kidneys
[35]; Nakaseomyces glabratus
  ED50: 15.5 mg/kg
[36]
  MIC: 1 µg/mL (≈ 0.877 µM)
[37]
  MIC: 1 µg/mL (≈ 0.877 µM)
